Assay outcomes deposited in PubChem BioAssay by several laboratories.
A selection: hits, their analogues and other compounds. The true share with any hit is near 4%.
CHO parental Ca – signal in parental CHO cells, OX1R antagonist counter-screen. AID 463079. 0.63% of 330,000 active. inhibition, % at 5.6 µM. parental CHO-K1, ATP-induced calcium, Fluo-8 fluorescence;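 active = inhibition above that plate's mean sample inhibition plus 3 SD, cut at about 26% in these data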
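test system = CHO parental line | reagent = ATP stimulus | measured by = intracellular calcium via Fluo-8 no-wash fluorescent dye | control set = ATP and no-ATP DMSO wells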
TAAR1 ag – human TAAR1 agonism; Q96RJ0; CHO RD-HGA16 TAAR1, Fluo-8 calcium fluorescence; vehicle wells 0%, saturating PEA agonist 100%; activation, % at 3 µM; 0.99% of 360,000 active; AID 624467;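 active = activation above the mean activation of all test compounds in the run plus 3 SD, cut at about 38% in these data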
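System: CHO RD-HGA16 cells carrying human TAAR1 plus Gα16; Incubation: 17-24 h seeding, 75 min 37 °C dye, 30 min RT; Measured by: Fluo-8 fluorescence, 5 s baseline then 140 s kinetic read; Control set: DMSO and PEA EC100; Replication: single well for each compound.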
NTR1 ag – agonists of human neurotensin receptor NTR1; P30989; NTR1-U2OS beta-arrestin-GFP spot imaging, agonist mode; activation, % at 20 µM; 0.17% of 330,000 active; AID 493036;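 active = activation at or above 40% of the spot to cytoplasm intensity ratio, with at least 20 cells analyzed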
OX1R antag-1 – blocks the human orexin 1 receptor; 0.43% of 330,000 active; O43613; CHO/OX1R cells, Fluo-8 calcium fluorescence, orexin A; inhibition, % at 5 µM;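 active = inhibition above its plate's threshold, mean inhibition of all tested compounds on the plate plus 3 SD, cut at about 37% in these data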
Target sequence (O43613 whole entry, looked up): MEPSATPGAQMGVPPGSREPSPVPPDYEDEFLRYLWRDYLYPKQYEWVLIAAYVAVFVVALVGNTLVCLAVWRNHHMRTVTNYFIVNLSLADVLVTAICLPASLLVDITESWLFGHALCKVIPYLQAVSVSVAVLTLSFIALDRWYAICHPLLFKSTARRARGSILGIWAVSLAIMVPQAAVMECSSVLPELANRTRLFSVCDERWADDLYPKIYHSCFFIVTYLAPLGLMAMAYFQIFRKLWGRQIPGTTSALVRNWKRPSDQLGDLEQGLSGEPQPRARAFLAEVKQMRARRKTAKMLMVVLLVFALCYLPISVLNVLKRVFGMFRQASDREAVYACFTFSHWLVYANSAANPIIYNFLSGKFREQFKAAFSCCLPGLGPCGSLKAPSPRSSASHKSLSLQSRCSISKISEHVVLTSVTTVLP
OX1R antag-2 – blocks the human orexin 1 receptor; O43613; OX1R-expressing cells, FRET antagonist read-out; inhibition, % at 6.6 µM; 1.8% of 330,000 active; AID 485270; in the data active = inhibition mostly above about 38%, no sharp cut-off; inactive = mostly below about 40%
TAAR1 antag – antagonists of human TAAR1; 1.5% of 360,000 active; inhibition, % at 3 µM; CHO RD-HGA16 TAAR1, Fluo-8 calcium fluorescence, antagonist;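 active = inhibition above a per-plate cutoff, the mean inhibition of test compounds on that plate plus 3 SD, cut at about 49% in these data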
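System: RD-HGA16 CHO cells with stable hTAAR1 and Gα16 | Probe or stimulus: EC80 β-phenethylamine stimulus | Dosing: 3 µM, single point | Times: Dye loading 75 min at 37 °C, then 30 min room temperature | Measured by: Fluo-8 calcium-sensitive fluorescence | Read-out basis: % inhibition of agonist calcium response | Replicates: n of 1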
Each line names hits and unclear results; the compound was inactive in the other large screens.

COc1ccc(C(c2c(O)ccc3ccccc23)N2CCOCC2)c(OC)c1 (stereo not given)	CHO parental Ca 68.2, OX1R antag-1 71.2
C#CCCc1cocc1/C=[N+](\[O-])c1ccc(C(=O)OCC)cc1	none
CN(C(=O)c1ccc(NC(=O)Cc2cccc([N+](=O)[O-])c2)cc1)C1CC1	none
Cc1ccc(NC(=O)c2cc3c(s2)CCCC3)cc1S(=O)(=O)Nc1ccccc1Cl	OX1R antag-2 70
COc1ccc(CC(=O)Nc2ccc(-c3nnc(-c4ccccc4)o3)cc2)cc1OC	none (no result: TAAR1 ag, TAAR1 antag)
O=C1NC(Cc2ccccc2)C(=O)N1Cc1ccccc1 (stereo not given)	none (no result: CHO parental Ca, NTR1 ag, OX1R antag-1, OX1R antag-2)
Cc1c(Cl)cccc1NC(=S)N1CCCN(Cc2ccc(F)cc2)C1	CHO parental Ca 33
Cc1c(NC(=O)/C(C#N)=C/c2ccc(-c3cccc(Cl)c3)o2)c(=O)n(-c2ccccc2)n1C	OX1R antag-2 75
COc1ccc(CNC(=O)c2ccc3ccccc3n2)cc1OC	CHO parental Ca 45.5, OX1R antag-2 51.8
CC(C)Cc1ccc(CN2CCCC(NC(=O)CCN3CCCO3)C2)cc1 (stereo not given)	none
CCOC(=O)c1sc(C)c2c(=O)n(CCc3ccccc3)nnc12	none
COc1ccc(CNC(=O)C2CCN(S(=O)(=O)c3cccc4nonc34)CC2)cc1	none
O=C(O)c1cc2ccccc2c(N=Nc2cccnc2)c1O	OX1R antag-2 74 (no result: TAAR1 ag, TAAR1 antag)
NC(=O)c1ccsc1NC(=O)COC(=O)c1cc(=O)[nH]c2ccccc12	TAAR1 antag 50
Cc1c(Cl)sn(-c2ccc(Cl)cc2)c1=O	TAAR1 antag 61 (no result: CHO parental Ca, OX1R antag-1, OX1R antag-2)
COC(=O)CSc1nnc(-c2c[nH]c3ccccc23)o1	none
CCCCCn1cnnc1SCC(=O)c1c(N)n(C2CC2)c(=O)[nH]c1=O	none (no result: CHO parental Ca, OX1R antag-1, OX1R antag-2)
CS(=O)(=O)Nc1ccc(C2=NN(C(=O)CCCC(=O)O)C(c3cccs3)C2)cc1 (stereo not given)	none
CC(C)(CO)NCC(O)COc1ccc2c(c1)CCC2 (stereo not given)	none
CCN(CC)CCCn1c2c(c(SCC(=O)Nc3ccccc3Cl)nc1=O)CCC2	none
CC1CCCCN1CCNC(=O)C1CCCN(S(=O)(=O)c2cccc3nsnc23)C1 (stereo not given)	OX1R antag-2 45.6
CC(C)Oc1cccc(-c2cc(C(=O)N3CCN(c4ncccn4)CC3)c3ccccc3n2)c1	TAAR1 antag 52
O=[N+]([O-])c1ccc(Sc2ccccn2)nc1	OX1R antag-2 72.7
Cc1ccc2cccc(NC(=S)NC(=O)c3ccnn3C)c2n1	OX1R antag-2 48
COc1ccccc1/C=C/C(=O)OCC(=O)N1c2ccccc2CC1C (stereo not given)	none
CC(C)CN(C(=O)c1ccc(S(=O)(=O)N2CCOCC2)cc1)C1CCS(=O)(=O)C1 (stereo not given)	none
Cc1ccc(CNC(=O)CCNS(=O)(=O)c2cccc3nsnc23)cc1	none
COC(=O)C1CCN(S(=O)(=O)c2c[nH]c(=O)[nH]c2=O)CC1	none (no result: CHO parental Ca, NTR1 ag, OX1R antag-1, OX1R antag-2)
Cc1nc(N2CCN(c3ccccn3)CC2)c2c(C)c(C(=O)Nc3c(F)cc(F)cc3Br)sc2n1	TAAR1 antag 57.1
COc1ccc(-c2[nH]ncc2/C=N\NC(=O)c2ccc(Br)o2)cc1OC	none
CCCN(CCC)CCN1C(=O)C2C(C(=O)Nc3cccc(SC)c3)C3C=CC2(O3)C1C(=O)NC1CCCCC1 (stereo not given)	none
COc1cc(CC(=O)OCC(=O)Nc2sccc2C(N)=O)cc(OC)c1OC	TAAR1 antag 63
Cc1ccc(NC(=O)COc2ccccc2)cc1S(=O)(=O)N1CCCCC1	none (no result: CHO parental Ca, NTR1 ag, OX1R antag-1, OX1R antag-2)
CN1CCN(S(=O)(=O)c2cccc(C(=O)Oc3ccccc3Cl)c2)CC1	none
COc1cc(OC)cc(-c2nnc(SCc3c(F)cccc3Cl)o2)c1	CHO parental Ca 38
CC(C)(C)c1ccc(OCCn2nc(C(=O)O)c3ccccc3c2=O)cc1	CHO parental Ca 29, OX1R antag-1 46, TAAR1 antag 49
Cc1ccc(C)c(-c2cc(C(=O)NN3CCOCC3)c3ccccc3n2)c1	none
Cc1ccccc1CC1SC(N=C(N)N)=NC1=O (stereo not given)	none
CCN(CC)C(c1ccc(C)cc1)c1nnnn1C1CCCCC1 (stereo not given)	CHO parental Ca 26
COc1cc(Cl)ccc1OCc1cc(C(=O)N2C[C@]3(C)C[C@H]2CC(C)(C)C3)no1	none
